Data set [1] in a line: Metal chelating activity of compound assessed as compound-Cu2+ complex formation at 0.1 mM after 10 mins in presence of CuSO4.5H2O by complexometric indicator murexide based UV-Vis spectrophotometric analysis. Format: physicochemical. The conditions noted are these: 100 µM. Summed up: (§1)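 Compound (0.02-2 mM) incubated with CuSO4 (120 µM) for 10 min at rt, in 10 mM hexamine/HCl with 10 mM KCl (pH 5.0), or in buffer/MeOH 75:25 for poorly soluble compounds. Murexide added, 1 min more. The A485/A520 ratio gives free Cu2+ from a CuSO4 calibration curve (0-125 µM). % chelation is taken by difference from the no-compound control; triplicates.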

Data set [2] in a line: Reactive carbonyl species trapping activity of compound assessed as MGO adduct formation at 10 mM preincubated for 24 hrs with MGO measured after 0.25 hrs by LCMS analysis. The format is physicochemical. As to conditions: 10000 µM.
Data set [3] in a line: Metal chelating activity of compound assessed as compound-Cu2+ complex formation at 0.02 mM after 10 mins in presence of CuSO4.5H2O by complexometric indicator murexide based UV-Vis spectrophotometric analysis. As to conditions: 20 µM. Format: physicochemical. Summed up: as §1
Data set [4] in a line: Reactive carbonyl species trapping activity of compound assessed as MGO adduct formation at 10 mM preincubated for 24 hrs with MGO measured after 5 hrs by LCMS analysis. The format is physicochemical. As to conditions: 10000 µM.
A further data set is filed under the species Rattus norvegicus. The experiment in a line: Cytotoxicity against rat […] PC12 cells assessed as reduction in cell viability at 10 to 100 uM after 24 hrs by WST8-based CCK8 assay. Format: toxicity. The conditions noted are these: pc-12, 24 h. Summed up: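 PC12 Adh cells (rat pheochromocytoma-derived) grown in F-12K with 2.5% FBS, 15% horse serum and pen/strep at 37 °C, 5% CO2. Seeded at 5×10^3 cells/well; treated at 80% confluency with 10 or 100 µM for 24 h. 10% DMSO served as positive cytotoxicity control. CCK-8 added for 1 h at 37 °C, absorbance read at 450 nm. Viability given as % of untreated cells; at least three experiments in triplicate.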
On the technique in general: Tetrazolium assays rely on reduction of a dye to a coloured formazan, in cell work by metabolically active cells.

Data set [5] is described as follows: Reactive carbonyl species trapping activity of compound assessed as MDA adduct formation at 10 mM preincubated for 24 hrs with MDA measured after 1 hr by LCMS analysis. The conditions noted are these: 10000 µM. Format: physicochemical.
A short description of data set [6]: Reactive carbonyl species trapping activity of compound assessed as MGO adduct formation at 10 mM preincubated for 24 hrs with MGO measured after 0.5 hrs by LCMS analysis. Format: physicochemical. The conditions noted are these: 10000 µM.
Data set [7] is described as follows: Reactive carbonyl species trapping activity of compound assessed as MGO adduct formation at 10 mM preincubated for 24 hrs with MGO measured after 24 hrs by LCMS analysis. The format is physicochemical. The conditions noted are these: 10000 µM.
The nature of data set [8]: Metal chelating activity of compound assessed as compound-Cu2+ complex formation at 200 uM after 10 mins in presence of CuSO4.5H2O by complexometric indicator murexide based UV-Vis spectrophotometric analysis. Format: physicochemical. Put shortly: as §1
A short description of data set [9]: Metal chelating activity of compound assessed as compound-Cu2+ complex formation at 1 mM after 10 mins in presence of CuSO4.5H2O by complexometric indicator murexide based UV-Vis spectrophotometric analysis. The format is physicochemical. The conditions noted are these: 1000 µM. Summed up: as §1
The nature of data set [10]: Reactive carbonyl species trapping activity of compound assessed as MGO adduct formation at 10 mM preincubated for 24 hrs with MGO measured after 15 mins by LCMS analysis. Format: physicochemical. As to conditions: 0.25 h, 10000 µM.
Data set [11] can be described thus: Reactive carbonyl species trapping activity of compound assessed as MDA adduct formation at 10 mM preincubated for 24 hrs with MDA measured after 24 hrs by LCMS analysis. The format is physicochemical. As to conditions: 10000 µM.
The nature of data set [12]: Metal chelating activity of compound assessed as compound-Cu2+ complex formation at 0.08 mM after 10 mins in presence of CuSO4.5H2O by complexometric indicator murexide based UV-Vis spectrophotometric analysis. The format is physicochemical. The conditions noted are these: 80 µM. Put shortly:
as §1

Data set [13] is described as follows: Metal chelating activity of compound assessed as compound-Cu2+ complex formation at 2 mM after 10 mins in presence of CuSO4.5H2O by complexometric indicator murexide based UV-Vis spectrophotometric analysis. The format is physicochemical. The conditions noted are these: 2000 µM. Summed up:
as §1

Data set [14] in a line: Metal chelating activity of compound assessed as compound-Cu2+ complex formation at 0.5 mM after 10 mins in presence of CuSO4.5H2O by complexometric indicator murexide based UV-Vis spectrophotometric analysis. Format: physicochemical. As to conditions: 500 µM. Summed up: as §1
A short description of data set [15]: Metal chelating activity of compound assessed as compound-Cu2+ complex formation at 0.05 mM after 10 mins in presence of CuSO4.5H2O by complexometric indicator murexide based UV-Vis spectrophotometric analysis. The format is physicochemical. The conditions noted are these: 50 µM. Put shortly: as §1
Data set [16] is described as follows: Reactive carbonyl species trapping activity of compound assessed as MDA adduct formation at 10 mM preincubated for 24 hrs with MDA measured after 5 hrs by LCMS analysis. The format is physicochemical. The conditions noted are these: 10000 µM.
The nature of data set [17]: Reactive carbonyl species trapping activity of compound assessed as MDA adduct formation at 10 mM preincubated for 24 hrs with MDA measured after 0.5 hrs by LCMS analysis. The format is physicochemical. As to conditions: 10000 µM.
Data set [18] can be described thus: Reactive carbonyl species trapping activity of compound assessed as MGO adduct formation at 10 mM preincubated for 24 hrs with MGO measured after 1 hr by LCMS analysis. The format is physicochemical. The conditions noted are these: 10000 µM.
The nature of data set [19]: Reactive carbonyl species trapping activity of compound assessed as MDA adduct formation at 10 mM preincubated for 24 hrs with MDA measured after 0.25 hrs by LCMS analysis. Format: physicochemical. As to conditions: 10000 µM.
The nature of data set [20]: Antioxidant activity assessed as inhibition of AAPH-induced peroxyl radical generation measured as trolox equivalent at 10 uM preincubated for 30 mins followed by AAPH addition measured evey 60 secs for 60 cycles by ORAC-FL assay. Format: functional. As to conditions: in the assay text read “90 secs” for “60 secs”. Put shortly:
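Fluorescein (12 nM) preincubated with compound (1-20 µM) or Trolox standard (1-50 µM) in D-PBS, at least 30 min at 37 °C. Reaction started with AAPH (30 mM). Fluorescence (ex 485/em 520 nm) read every 90 s for 60 cycles. Net AUC is converted to Trolox equivalents via the Trolox calibration line. Values are reported at 10 µM, from at least three independent experiments in triplicate.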

For the compound `Cl.Cl.NCC(N)CCC(=O)N1CCN(C(=O)CCn2cccc(O)c2=O)CC1` (stereo not drawn), the Activity in data set [1] is reported as 36.03%; in data set [2], 97%; in data set [3], 11.76%; in [4], 99%; in the data set filed under Rattus norvegicus it was “Non-Toxic”; in data set [5] it was 81%. The Activity in [6] was found to be 97%; in [7], 98%; in data set [8], 53.23%; in data set [9], 74.59%; in data set [10], 97%; in data set [11], 84%. In addition, the Activity in [12] was 31.08%; in [13], 76.53%; in data set [14], 71.58%; in data set [15], 23.88%; in data set [16] it was 85%; in data set [17], 76%. Further, the figures for the Activity in data set [18] and in data set [19] were 98% and 74%, respectively. The Activity (umolequiv/umol) in data set [20] was determined as 0.99.

As for `Cl.Cl.NCC(N)CCC(=O)N1CCN(C(=O)c2cc(O)c(O)c(O)c2)CC1` (stereo not drawn), the Activity was 29.96% in data set [1]; 81% in data set [2]; 5.71% in [3]; 88% in data set [4]; “Non-Toxic” in the data set listed under Rattus norvegicus; 68% in [5]. The Activity in data set [6] was 85%; in [7] it was 100%; in [8], 52.75%; in [9], 78.48%; in data set [10] it was 81%; in data set [11] it was 87%. In addition, the Activity in data set [12] is given as 22.88%; in data set [13] it was 76.14%; in data set [14] it was 74.33%; in data set [15], 14%; in data set [16], 69%; in data set [17], 67%. The Activity in data set [18] was 87%; in data set [19], 50%. Also, the Activity (umolequiv/umol) in data set [20] stood at 0.89.

For the compound `Cl.Cl.NCC(N)C(=O)N1CCNCC1` (stereo not drawn), the Activity in [1] is 13.97%; in data set [3] it was 3.25%; in data set [4] it was 51%; in the data set filed under Rattus norvegicus it was “Non-Toxic”; in data set [5], 100%; in data set [6] it was 33%. In addition, the Activity in data set [7] is 82%; in [8] it was 23.6%; in data set [9], 51.61%; in [11], 100%; in data set [12] it was 10.65%; in [13], 62.15%. Besides, the Activity in data set [14] amounted to 40.27%; in [15], 7.07%; in data set [16], 100%; in data set [17], 100%; in [18] it was 37%; in data set [19], 100%. In [20], the Activity (umolequiv/umol) was found to be 0.

In the case of `Cc1c(O)c(=O)ccn1CCC(=O)NCCCCC(N)CN.Cl.Cl` (stereo not drawn), the Activity in data set [1] is listed as 52.98%; in [2], 99%; in [3], 21.31%; in data set [4], 99%; in the data set filed under Rattus norvegicus, “Non-Toxic”; in data set [5], 88%. The Activity in data set [6] is 99%; in data set [7] it was 100%; in [8], 74.7%; in [9] it was 96%; in data set [10], 99%; in data set [11] it was 92%. For the same compound, the Activity in [12] turned out to be 48.35%; in data set [13] it was 97.73%; in data set [14] it was 91.66%; in data set [15] it was 38.95%; in data set [16], 89%; in [17], 88%. Further, the Activity amounted to 99% in [18] and 86% in [19]. For the same compound, in data set [20], the Activity (umolequiv/umol) came out at 1.24.

For the compound `COc1cc(/C=C/C(=O)NCCCCC(N)CN)ccc1O.Cl.Cl` (stereo not drawn), the Activity in data set [1] is given as 15.88%; in [2] it was 100%; in data set [3], 5.39%; in [4], 100%; in the data set filed under Rattus norvegicus it was “Non-Toxic”; in data set [5] it was 17%. For the same compound, the Activity amounted to 100% in data set [6]; 100% in [7]; 52.15% in [9]; 100% in [10]; 100% in data set [11]; 12.17% in data set [12]. Further, the Activity in [13] was determined as 59.06%; in data set [14] it was 42.89%; in data set [15], 7.96%; in data set [16] it was 24%; in data set [17], 17%; in data set [18] it was 100%. Besides, the Activity in data set [19] was 17%. In addition, in [20], the Activity (umolequiv/umol) stood at 1.5.

In the case of `Cl.Cl.NCC(N)CCCNC(=O)CCn1cccc(O)c1=O` (stereo not drawn), the Activity is given as 40.8% in data set [1]; 97% in data set [2]; 12.16% in data set [3]; 99% in [4]; “Non-Toxic” in the data set listed under Rattus norvegicus; 7% in [5]. The Activity is reported as 100% in data set [6]; 98% in data set [7]; 59.96% in data set [8]; 76.43% in data set [9]; 97% in data set [10]; 86% in data set [11]. The Activity in [12] was determined as 35.49%; in [13] it was 76.75%; in data set [14], 73.21%; in [15], 24.84%; in data set [16], 75%; in data set [17], 4%. Moreover, the Activity is recorded as 98% in data set [18] and 0% in data set [19]. The Activity (umolequiv/umol) in data set [20] was found to be 1.03.

Values taken from ChEMBL document CHEMBL3865830, “Multifunctional diamine AGE/ALE inhibitors with potential therapeutical properties against Alzheimer's disease” (Eur J Med Chem, 2016).
